From PMC11145139 (RSC Advances, 2024)
Converted amounts (≈) assume the structure as drawn. Residues, ends and D or L forms follow the SMILES beside them.

Key:
Format in all cases: cell-based
[1] = system: Staphylococcus aureus MTCC 96; test: Antibacterial activity, Mueller Hinton Broth microdilution MIC; conditions: vs Ampicillin (MIC 250 μg mL^−1)
[2] = system: Aspergillus niger MTCC 282; test: Antifungal activity, Muller Hinton Broth dilution MIC; conditions: for MIC (anti-fungicidal activity) A. n.: Aspergillus niger MTCC 282, Muller Hinton Broth dilution, Sabouraud's dextrose broth, 28 °C, aerobic, 48 hours, triplicate experiments
Summary of the method: (§1)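 Broth dilution in Mueller Hinton medium. Test compounds were screened in triplicate at 1000, 500, 250 and 200 μg mL−1; actives were diluted further and retested. Fungal growth was followed in Sabouraud's dextrose broth at 28 °C, aerobic, for 48 h. MIC was taken as the lowest concentration preventing visible growth. Nystatin served as reference standard. Stocks were kept at −70 °C in trypticase-soy broth with 20% glycerol and subcultured three times before use.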

[3] = system: Escherichia coli MTCC 443; test: Antibacterial activity, Mueller Hinton Broth microdilution MIC; conditions: for Potency relative to standard drug Ampicillin against E. coli: ratio of MIC values vs Ampicillin (MIC 100 μg mL^−1)
[4] = system: Candida albicans MTCC 227; test: Antifungal activity, Muller Hinton Broth dilution MIC; conditions: for MIC (anti-fungicidal activity) C. a.: Candida albicans MTCC 227, Muller Hinton Broth dilution, Sabouraud's dextrose broth, 28 °C, aerobic, 48 hours, triplicate experiments
Summary of the method: as §1

[5] = system: Streptococcus pyogenes MTCC 442; test: Antibacterial activity, Mueller Hinton Broth microdilution MIC; conditions: ratio of MIC values vs standard drug (MIC 100 μg mL^−1)
[6] = system: Pseudomonas aeruginosa MTCC 1688; test: as above; conditions: ratio of MIC values vs Ampicillin (MIC 100 μg mL^−1)
[7] = vs Nystatin (active at 100 μg mL^−1)

MIC ([3]; Escherichia coli, MTCC443, 48 h, read-out: MIC (anti-bacterial activity) E. c.)	Structure (SMILES)	Potency relative to control drug Ampicillin against Staphylococcus aureus [1]	MIC (anti-fungicidal activity) A. n. [2]	Potency relative to standard drug Ampicillin against E. coli [3]	MIC (anti-fungicidal activity) C. a. [4]	Potency relative to standard drug Ampicillin against Streptococcus pyogenes [5]	Potency relative to Nystatin against Aspergillus niger [2, 7]	Potency relative to standard drug Ampicillin against P. aeruginosa [6]	Potency relative to Nystatin against Candida albicans [4, 7]
	N=C(N)NCCC[C@H](NC(=O)[C@H](Cc1c[nH]cn1)NC(=O)[C@@H]1CCCN1C(=O)[C@H](CS)NC(=O)[C@@H]1CCCN1)C(=O)N[C@@H](CS)C(=O)O [Compound 7e, H-Pro-Cys-Pro-His-Arg-Cys-OH] (H-PCPHRC-OH)	almost twice potent	55 µg/mL (≈ 77.3 µM)	around 2 times	50 µg/mL (≈ 70.2 µM)				
	C[C@@H]1[C@H](O)[C@@H](C)/C=C/C=C/CC/C=C/C=C/C=C/C=C/C(O[C@H]2O[C@H](C)[C@@H](O)[C@H](N)[C@@H]2O)CC2O[C@](O)(CC(O)C(O)CCC(O)CC(O)CC(O)CC(=O)O[C@H]1C)CC(O)C2C(=O)O (some centres unmarked) [Nystatin, reference compound]		100 µg/mL (≈ 108 µM)		100 µg/mL (≈ 108 µM)				
	CC(C)C[C@H](N)C(=O)N[C@@H](CS)C(=O)N1CCC[C@H]1C(=O)N[C@@H](Cc1c[nH]cn1)C(=O)N[C@@H](CCCNC(=N)N)C(=O)N[C@@H](CS)C(=O)O [Compound 7d, H-Leu-Cys-Pro-His-Arg-Cys-OH] (H-LCPHRC-OH)		35 µg/mL (≈ 48.1 µM)	4 times	20 µg/mL (≈ 27.5 µM)	five time more potent	almost three times more potent	2.5 times	five times more potent
	C[C@H](N)C(=O)N[C@@H](CS)C(=O)N1CCC[C@H]1C(=O)N[C@@H](Cc1c[nH]cn1)C(=O)N[C@@H](CCCNC(=N)N)C(=O)N[C@@H](CS)C(=O)O [Compound 7b, H-Ala-Cys-Pro-His-Arg-Cys-OH] (H-ACPHRC-OH)	almost twice potent	50 µg/mL (≈ 72.9 µM)	around 2 times	55 µg/mL (≈ 80.2 µM)			2 times	
	N=C(N)NCCC[C@H](NC(=O)[C@H](Cc1c[nH]cn1)NC(=O)[C@@H]1CCCN1C(=O)[C@H](CS)NC(=O)[C@@H](N)Cc1ccc(O)cc1)C(=O)N[C@@H](CS)C(=O)O [Compound 7f, H-Tyr-Cys-Pro-His-Arg-Cys-OH] (H-YCPHRC-OH)	almost twice potent	50 µg/mL (≈ 64.3 µM)	around 2 times	40 µg/mL (≈ 51.4 µM)			2 times	
100 µg/mL (≈ 286 µM)	CC1(C)S[C@@H]2[C@H](NC(=O)[C@H](N)c3ccccc3)C(=O)N2[C@H]1C(=O)O [Ampicillin, reference compound]								
	CC(C)[C@H](N)C(=O)N[C@@H](CS)C(=O)N1CCC[C@H]1C(=O)N[C@@H](Cc1c[nH]cn1)C(=O)N[C@@H](CCCNC(=N)N)C(=O)N[C@@H](CS)C(=O)O [Compound 7c, H-Val-Cys-Pro-His-Arg-Cys-OH] (H-VCPHRC-OH)	almost twice potent	40 µg/mL (≈ 56 µM)	2.5 times	35 µg/mL (≈ 49 µM)	2 times		2 times	
	N=C(N)NCCC[C@H](NC(=O)[C@H](Cc1c[nH]cn1)NC(=O)[C@@H]1CCCN1C(=O)[C@H](CS)NC(=O)CN)C(=O)N[C@@H](CS)C(=O)O [Compound 7a, H-Gly-Cys-Pro-His-Arg-Cys-OH] (H-GCPHRC-OH)		65 µg/mL (≈ 96.8 µM)		60 µg/mL (≈ 89.3 µM)				
